This passage reports Ki, inhibition and MIC results from ChEMBL document CHEMBL5325390, “1,2,4-Triazole-3-thione analogues with an arylakyl group at position 4 as metallo-β-lactamase inhibitors” (Bioorg Med Chem, 2022).

Chain of Metallo-beta-lactamase type 2 (C7C422 whole entry): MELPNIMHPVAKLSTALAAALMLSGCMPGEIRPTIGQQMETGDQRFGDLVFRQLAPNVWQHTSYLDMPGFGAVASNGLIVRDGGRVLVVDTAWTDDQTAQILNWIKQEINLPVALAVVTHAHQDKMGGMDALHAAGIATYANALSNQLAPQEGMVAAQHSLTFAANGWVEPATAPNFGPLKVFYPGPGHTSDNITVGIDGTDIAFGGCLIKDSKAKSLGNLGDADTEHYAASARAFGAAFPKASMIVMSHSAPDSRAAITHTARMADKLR

Test system in the first experiment: not listed separately
Kind of experiment: Binding affinity to IMP1 (unknown origin) expressed in Escherichia coli BL21(DE3) assessed as inhibition constant by measuring rate of substrate hydrolysis by UV-Vis spectrophotometric analysis. The settings on record: read-out: Ki. The method, boiled down:
(§1)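 Purified MBL (1–70 nM) with 150 µM imipenem or meropenem as reporter substrate, 50 mM HEPES pH 7.5, 30 °C. Hydrolysis followed by absorbance at 300 nm without and with inhibitor (0.5 µM–1 mM). Ki from the slope of v0/vi vs [I] under a competitive model, or from Dixon plots varying inhibitor and substrate. […] Triplicate, mean ± SD.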
Turning to `O=C(O)c1ccccc1/C=N/n1c(-c2cccc(-c3ccccc3)c2)n[nH]c1=S`, the Ki turned out to be 17.7 µM.

As for `O=C1OC(Cn2c(-c3ccc4ccccc4c3)n[nH]c2=S)c2ccccc21` (stereo unspecified), the Ki was determined as 9.8 µM.

For `COc1ccc(O)c(-c2n[nH]c(=S)n2[C@@H]2C[C@H]2c2ccccc2)c1`, the Ki is 4.6 µM.

On to `COc1ccc(O)c(-c2n[nH]c(=S)n2CCc2ccccc2)c1`, for which the Ki was determined as 20.2 µM.

As for `Oc1cccc(CCn2c(-c3cccc(-c4ccccc4)c3)n[nH]c2=S)c1O`, the Ki is 20 µM.

Take `Oc1ccc(CCn2c(-c3ccccc3)n[nH]c2=S)c(O)c1`: the Ki was 27 µM.

For the compound `Oc1ccc(/C=N/n2c(-c3ccccc3-c3ccccc3)n[nH]c2=S)c(O)c1`, the Ki is 12 µM.

In the case of `Oc1ccc(CCn2c(-c3ccccc3)n[nH]c2=S)cc1`, the Ki was 42 µM.

On to `S=c1[nH]nc(-c2ccccc2)n1CCc1ccc(OCc2ccccc2)cc1`, for which the Ki is 5.3 µM.

The next experiment relates to metallo-β-lactamase VIM-2 (Pseudomonas aeruginosa). Kind of experiment: Inhibition of VIM-2 (unknown origin) expressed in Escherichia coli BL21(DE3) assessed as substrate hydrolysis at 100 uM by UV-Vis spectrophotometric analysis relative to control.
Details: not given
By inhibition is commonly meant the percentage by which the read-out fell short of the control. For `O=C1OC(Cn2c(-c3ccc4ccccc4c3)n[nH]c2=S)c2ccccc21` (stereo unspecified), the inhibition is less than 30%.

With `COc1ccc(O)c(-c2n[nH]c(=S)n2[C@@H]2C[C@H]2c2ccccc2)c1`, the inhibition worked out at 41%.

As to `Oc1ccc(CCn2c(-c3ccccc3)n[nH]c2=S)c(O)c1`, the inhibition is less than 30%.

The target of another experiment is Metallo-beta-lactamase type 2 (Bacteria) (UniProt C7C422). Kind of experiment: Inhibition of NDM1 (unknown origin) expressed in Escherichia coli BL21(DE3) assessed as substrate hydrolysis at 100 uM by UV-Vis spectrophotometric analysis relative to control.
Chain of Metallo-beta-lactamase type 2 (Bacteria) (C7C422 whole entry): as above
Details: not given
Put shortly: (§2)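 Single-point screen at 100 or 200 µM inhibitor against purified MBL (1–70 nM) with 150 µM imipenem or meropenem reporter substrate, 50 mM HEPES pH 7.5, 30 °C. Initial hydrolysis rate read by absorbance at 300 nm and compared with the uninhibited reaction. Triplicate.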
Turning to `S=c1[nH]nc(-c2ccccc2)n1CCc1ccc(OCc2ccccc2)cc1`, the inhibition was less than 30%.

For a further experiment, the system named is Klebsiella pneumoniae. Kind of experiment: Antimicrobial synergistic activity against blaVIM-1-producing multidrug-resistant Klebsiella pneumoniae 7023 clinical isolate assessed as meropenem MIC at 32 ug/ml by CLSI based broth microdilution method (reference value: 16 ug/ml). The following applies: dose 32 µg/ml. Type of experiment: functional. A general note: Dilution methods test growth across graded concentrations, often in twofold steps.
As a reminder, the MIC is the least concentration at which growth counts as inhibited. In the case of `COc1ccc(O)c(-c2n[nH]c(=S)n2[C@@H]2C[C@H]2c2ccccc2)c1`, the MIC came out at 4 mg/L.

With `COc1ccc(O)c(-c2n[nH]c(=S)n2CCc2ccccc2)c1`, the minimum inhibitory concentration (MIC) turned out to be 4 mg/L.

In the case of `Oc1cccc(CCn2c(-c3cccc(-c4ccccc4)c3)n[nH]c2=S)c1O`, the MIC came out at 16 mg/L.

Consider `Oc1ccc(CCn2c(-c3ccccc3)n[nH]c2=S)c(O)c1`, for which the MIC was 4 mg/L.

For the compound `Oc1ccc(CCn2c(-c3ccccc3)n[nH]c2=S)cc1`, the minimal inhibitory concentration (MIC) was found to be 4 mg/L.

The next experiment addresses Beta-lactamase VIM-1 (Bacteria) (UniProt Q8GDC1). The experiment can be described thus: Inhibition of VIM-1 (unknown origin) expressed in Escherichia coli BL21(DE3) assessed as substrate hydrolysis at 100 uM by UV-Vis spectrophotometric analysis relative to control.
Details: not given
The method, boiled down:
as §2
On to `S=c1[nH]nc(-c2ccccc2)n1CCc1ccc(OCc2ccccc2)cc1`, for which the inhibition turned out to be 34%.

In a further experiment the test system is Escherichia coli. Kind of experiment: Synergistic antimicrobial activity against blaNDM-1-producing multidrug-resistant Escherichia coli SI-004M clinical isolate assessed as meropenem MIC at 32 ug/ml by CLSI based microdilution method (reference value: 64 ug/ml). Type of experiment: functional. The settings on record: dose 32 µg/ml.
Take `COc1ccc(O)c(-c2n[nH]c(=S)n2[C@@H]2C[C@H]2c2ccccc2)c1`: the MIC amounted to 32 mg/L.

As to `COc1ccc(O)c(-c2n[nH]c(=S)n2CCc2ccccc2)c1`, the MIC was 64 mg/L.

Regarding `Oc1cccc(CCn2c(-c3cccc(-c4ccccc4)c3)n[nH]c2=S)c1O`, the MIC is 32 mg/L.

Consider `Oc1ccc(CCn2c(-c3ccccc3)n[nH]c2=S)cc1`, for which the MIC is 64 mg/L.

Test system in another experiment: not listed separately
The experiment can be described thus: Binding affinity to VIM-4 (unknown origin) expressed in Escherichia coli BL21(DE3) assessed as inhibition constant by measuring rate of substrate hydrolysis by UV-Vis spectrophotometric analysis.
Details: not given
The method, boiled down:
as §1
With `O=C(O)c1ccccc1/C=N/n1c(-c2cccc(-c3ccccc3)c2)n[nH]c1=S`, the Ki is 0.04 µM.

For the compound `O=C1OC(Cn2c(-c3ccc4ccccc4c3)n[nH]c2=S)c2ccccc21` (stereo unspecified), the Ki came to 8.2 µM.

`COc1ccc(O)c(-c2n[nH]c(=S)n2[C@@H]2C[C@H]2c2ccccc2)c1`: the Ki worked out at 2.5 µM.

For the compound `COc1ccc(O)c(-c2n[nH]c(=S)n2CCc2ccccc2)c1`, the Ki came to 1.5 µM.

Consider `Oc1cccc(CCn2c(-c3cccc(-c4ccccc4)c3)n[nH]c2=S)c1O`, for which the Ki came out at 0.8 µM.

Consider `Oc1ccc(CCn2c(-c3ccccc3)n[nH]c2=S)c(O)c1`, for which the Ki came out at 4.1 µM.

On to `Oc1ccc(/C=N/n2c(-c3ccccc3-c3ccccc3)n[nH]c2=S)c(O)c1`, for which the Ki worked out at 9 µM.

Consider `Oc1ccc(CCn2c(-c3ccccc3)n[nH]c2=S)cc1`, for which the Ki turned out to be 2.3 µM.

Another experiment relates to metallo-β-lactamase VIM-4 (Pseudomonas aeruginosa). The experiment can be described thus: Inhibition of VIM-4 (unknown origin) expressed in Escherichia coli BL21(DE3) assessed as substrate hydrolysis at 200 uM by UV-Vis spectrophotometric analysis relative to control.
Details: not given
For `S=c1[nH]nc(-c2ccccc2)n1CCc1ccc(OCc2ccccc2)cc1`, the inhibition is less than 50%.

The next experiment has as its target Metallo-beta-lactamase type 2 (Bacteria, UniProt C7C422). The experiment can be described thus: Binding affinity to NDM1 (unknown origin) expressed in Escherichia coli BL21(DE3) assessed as inhibition constant by measuring rate of substrate hydrolysis by UV-Vis spectrophotometric analysis. The settings on record: read-out: Ki. Put shortly:
as §1
In the case of `O=C(O)c1ccccc1/C=N/n1c(-c2cccc(-c3ccccc3)c2)n[nH]c1=S`, the Ki is 4.2 µM.

For `COc1ccc(O)c(-c2n[nH]c(=S)n2[C@@H]2C[C@H]2c2ccccc2)c1`, the Ki came out at 9.5 µM.

As for `COc1ccc(O)c(-c2n[nH]c(=S)n2CCc2ccccc2)c1`, the Ki is 6.8 µM.

Turning to `Oc1cccc(CCn2c(-c3cccc(-c4ccccc4)c3)n[nH]c2=S)c1O`, the Ki was 22.4 µM.

As to `Oc1ccc(/C=N/n2c(-c3ccccc3-c3ccccc3)n[nH]c2=S)c(O)c1`, the Ki was found to be 6.4 µM.

Consider `Oc1ccc(CCn2c(-c3ccccc3)n[nH]c2=S)cc1`, for which the Ki amounted to 12 µM.

The experiment is the same for the next values; noted with them: read-out: Ki(app).
Turning to `O=C1OC(Cn2c(-c3ccc4ccccc4c3)n[nH]c2=S)c2ccccc21` (stereo unspecified), the Ki turned out to be 28 µM.

Regarding `Oc1ccc(CCn2c(-c3ccccc3)n[nH]c2=S)c(O)c1`, the Ki stood at 42 µM.

Test system in another experiment: not listed separately
The experiment can be described thus: Binding affinity to VIM-2 (unknown origin) expressed in Escherichia coli BL21(DE3) assessed as inhibition constant by measuring rate of substrate hydrolysis by UV-Vis spectrophotometric analysis.
Details: not given
Put shortly:
as §1
On to `O=C(O)c1ccccc1/C=N/n1c(-c2cccc(-c3ccccc3)c2)n[nH]c1=S`, for which the Ki is 0.2 µM.

For `COc1ccc(O)c(-c2n[nH]c(=S)n2CCc2ccccc2)c1`, the Ki is 3.9 µM.

As for `Oc1cccc(CCn2c(-c3cccc(-c4ccccc4)c3)n[nH]c2=S)c1O`, the Ki worked out at 1.8 µM.

For `Oc1ccc(/C=N/n2c(-c3ccccc3-c3ccccc3)n[nH]c2=S)c(O)c1`, the Ki came out at 4.5 µM.

On to `Oc1ccc(CCn2c(-c3ccccc3)n[nH]c2=S)cc1`, for which the Ki was 6.1 µM.

As to `S=c1[nH]nc(-c2ccccc2)n1CCc1ccc(OCc2ccccc2)cc1`, the Ki came out at 18.9 µM.

For a further experiment, the system named is metallo-β-lactamase VIM-2 (Pseudomonas aeruginosa). Kind of experiment: Inhibition of VIM-2 (unknown origin) expressed in Escherichia coli BL21(DE3) assessed as substrate hydrolysis at 200 uM by UV-Vis spectrophotometric analysis relative to control.
Details: not given
For `O=C1OC(Cn2c(-c3ccc4ccccc4c3)n[nH]c2=S)c2ccccc21` (stereo unspecified), the inhibition is less than 50%.

On to `Oc1ccc(CCn2c(-c3ccccc3)n[nH]c2=S)c(O)c1`, for which the inhibition is less than 50%.

The target of the next experiment is Metallo-beta-lactamase type 2 (Bacteria) (UniProt C7C422). Kind of experiment: Inhibition of NDM1 (unknown origin) expressed in Escherichia coli BL21(DE3) assessed as substrate hydrolysis at 200 uM by UV-Vis spectrophotometric analysis relative to control.
Details: not given
The method, boiled down:
as §2
Take `S=c1[nH]nc(-c2ccccc2)n1CCc1ccc(OCc2ccccc2)cc1`: the inhibition is less than 50%.

For the next experiment, the system named is Klebsiella pneumoniae. The experiment can be described thus: Antimicrobial synergistic activity against blaVIM-4-producing multidrug-resistant Klebsiella pneumoniae VA416/02 clinical isolate assessed as meropenem MIC at 32 ug/ml by CLSI based broth microdilution method (reference value: 16 ug/ml). Type of experiment: functional. The settings on record: dose 32 µg/ml.
For `COc1ccc(O)c(-c2n[nH]c(=S)n2[C@@H]2C[C@H]2c2ccccc2)c1`, the MIC turned out to be 2 mg/L.

In the case of `COc1ccc(O)c(-c2n[nH]c(=S)n2CCc2ccccc2)c1`, the MIC is 2 mg/L.

For the compound `Oc1cccc(CCn2c(-c3cccc(-c4ccccc4)c3)n[nH]c2=S)c1O`, the MIC amounted to 4 mg/L.

For the compound `Oc1ccc(CCn2c(-c3ccccc3)n[nH]c2=S)c(O)c1`, the MIC turned out to be 2 mg/L.

For `Oc1ccc(CCn2c(-c3ccccc3)n[nH]c2=S)cc1`, the MIC was found to be 4 mg/L.

The next experiment concerns the target Beta-lactamase VIM-1 (Bacteria, UniProt Q8GDC1). The experiment can be described thus: Binding affinity to VIM-1 (unknown origin) expressed in Escherichia coli BL21(DE3) assessed as inhibition constant by measuring rate of substrate hydrolysis by UV-Vis spectrophotometric analysis.
Details: not given
The method, boiled down:
as §1
Take `O=C1OC(Cn2c(-c3ccc4ccccc4c3)n[nH]c2=S)c2ccccc21` (stereo unspecified): the Ki was determined as 6.3 µM.

For `COc1ccc(O)c(-c2n[nH]c(=S)n2[C@@H]2C[C@H]2c2ccccc2)c1`, the Ki came to 2.2 µM.

Turning to `COc1ccc(O)c(-c2n[nH]c(=S)n2CCc2ccccc2)c1`, the Ki came to 1.9 µM.

As for `Oc1cccc(CCn2c(-c3cccc(-c4ccccc4)c3)n[nH]c2=S)c1O`, the Ki was 0.7 µM.

`Oc1ccc(CCn2c(-c3ccccc3)n[nH]c2=S)c(O)c1`: the Ki turned out to be 5.1 µM.

Take `Oc1ccc(CCn2c(-c3ccccc3)n[nH]c2=S)cc1`: the Ki was determined as 2.1 µM.

The subject of the next experiment is metallo-β-lactamase VIM-4 (Pseudomonas aeruginosa). The experiment can be described thus: Inhibition of VIM-4 (unknown origin) expressed in Escherichia coli BL21(DE3) assessed as substrate hydrolysis at 100 uM by UV-Vis spectrophotometric analysis relative to control.
Details: not given
For the compound `S=c1[nH]nc(-c2ccccc2)n1CCc1ccc(OCc2ccccc2)cc1`, the inhibition is less than 30%.
